The list is not random: actives were taken first. Their share in the collection is about 5.2%.
HCV NS3 hel inh – inhibitors of Hepatitis C virus NS3 helicase; NS3 helicase DNA unwinding, Cy5 molecular beacon fluorescence; inhibition, % at 10.9 µM; actives 0.56% (n = 290,000); AID 1800;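 active = inhibition above the mean of all tested compounds plus 3 SD, set per campaign, cut at about 35% in these data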;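 note: 0% = DMSO wells and 100% = thioflavine S control wells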
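Assay system – hepatitis C virus NS3 helicase domain fragment enzyme · Buffer or medium – MOPS pH 6.5, MgCl2, DTT, Tween20, BSA · Reagent – Cy5/quencher beacon DNA duplex and ATP to start · Compound – single 10.9 µM dose · Timing – 1 h at 25 °C · Technique – Cy5 beacon fluorescence read at start and 1 h · Measure – % inhibition of unwinding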
core dimer inh – blocks dimerization of HCV core protein; inhibition, % at 5 µM; TR-FRET GST/Flag-core106 dimerization, 1536-well; actives 0.33% (n = 300,000);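 active = inhibition above the mean of all tested compounds plus 3 SD, set per screening campaign, cut at about 45% in these data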
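assay system = GST-tagged and Flag-tagged HCV core protein residues 1-106 | controls = unlabelled core106 and no-GST-core106 wells | incubation = compound-protein-antibody incubation 4 h at 22.5 °C | probe or stimulus = Eu donor and XL665 acceptor anti-tag antibodies | read-out = % inhibition based on acceptor/donor emission ratio | signal = TR-FRET 671 and 617 nm emission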
EBNA-1 inhibitor – blocks EBNA-1 binding to DNA; actives 0.34% (n = 300,000); inhibition, % at 14.8 µM; EBNA-1 DNA binding, fluorescence polarization; AID 1950; in the data active = inhibition above about 28%
ALR inh – blocks human ALR sulfhydryl oxidase activity | P55789 | purified ALR, DTT oxidation, H2O2 HRP-luminol luminescence | inhibition, % (no concentration beside the values) | actives 3.8% (n = 290,000);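 active = mean replicate inhibition above about 79%, with every replicate also reaching it, limit read from the data; inconclusive = only one of the two criteria met; inactive = mean below limit and not every replicate reaching it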
Target sequence (P55789 whole entry, looked up): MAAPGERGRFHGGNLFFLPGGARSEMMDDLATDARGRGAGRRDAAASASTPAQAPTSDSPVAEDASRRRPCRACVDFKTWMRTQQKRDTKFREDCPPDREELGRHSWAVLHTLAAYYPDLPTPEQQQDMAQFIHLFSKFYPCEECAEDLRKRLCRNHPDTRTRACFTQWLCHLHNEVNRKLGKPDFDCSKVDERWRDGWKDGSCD
ZTA DNA inh – blocks Epstein-Barr virus ZTA, an EBNA-1 counter-screen | actives 0.15% (n = 320,000) | inhibition, % at 11 µM | P03206 | ZTA-DNA binding, fluorescence polarization; in the data active = inhibition above about 33%
Target sequence (P03206 whole entry, looked up): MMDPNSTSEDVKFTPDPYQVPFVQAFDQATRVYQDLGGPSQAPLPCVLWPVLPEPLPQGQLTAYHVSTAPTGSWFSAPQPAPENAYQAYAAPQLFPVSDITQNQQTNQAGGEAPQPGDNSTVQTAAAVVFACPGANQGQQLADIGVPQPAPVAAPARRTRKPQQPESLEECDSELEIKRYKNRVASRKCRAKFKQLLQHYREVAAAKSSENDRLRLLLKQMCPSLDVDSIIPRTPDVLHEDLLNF
M18AAP inhibitor – PfM18AAP enzyme inhibition. recombinant PfM18AAP, H-Glu-NHMec fluorogenic cleavage. inhibition, % at 7.35 µM. actives 1.2% (n = 290,000);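 active = inhibition above the campaign mean inhibition over all tested compounds plus 3 SD, cut at about 28% in these data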;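 note: 0% = plate median of test compound wells and 100% = 2 mM ZnCl2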
An asterisk follows results filed as active.

Results for Cc1cc(C)nc(Nc2ccc(O)cc2)n1 ?
HCV NS3 hel inh: -2; core dimer inh: -3; EBNA-1 inhibitor: -11; ALR inh: 100*; ZTA DNA inh: -13; M18AAP inhibitor: -6

What do the screens show for `CCOC(=O)c1ccc(NC(=O)c2ccco2)cc1`?
HCV NS3 hel inh: 6; core dimer inh: 1; EBNA-1 inhibitor: 4; ALR inh: 0; ZTA DNA inh: -5; M18AAP inhibitor: 8

Results for CCN(CCCNC(=O)C1CCN(S(=O)(=O)CC)CC1)c1ccccc1 ?
HCV NS3 hel inh: -5; core dimer inh: -5; EBNA-1 inhibitor: 4; ALR inh: 99*; ZTA DNA inh: -16; M18AAP inhibitor: 8

Results for CC(=O)Nc1ccc(N=Nc2ccc(O)cc2)cc1 ?
HCV NS3 hel inh: -2; core dimer inh: -18; EBNA-1 inhibitor: -4; ALR inh: 99*; ZTA DNA inh: 5; M18AAP inhibitor: 6

What do the screens show for `O=C(N/N=C/c1cc(Br)c(O)c(Br)c1)c1cccnc1`?
HCV NS3 hel inh: 1; core dimer inh: -8; EBNA-1 inhibitor: 4; ALR inh: 39; ZTA DNA inh: 19; M18AAP inhibitor: 5

Results for Cc1nc(C)c(-c2csc(Nc3ccc(O)c(C(=O)O)c3)n2)s1 ?
HCV NS3 hel inh: 26; ALR inh: 89*; M18AAP inhibitor: -21

How did COc1cc(C(=O)OCCCN2CCOCC2)ccc1O do in these assays?
HCV NS3 hel inh: 5; core dimer inh: -1; EBNA-1 inhibitor: -3; ALR inh: 99*; ZTA DNA inh: 15; M18AAP inhibitor: -2

What do the screens show for `COc1cc(/C=C/C(=O)O)cc(S(=O)(=O)NNC(=O)c2ccc3c(c2)OCO3)c1OC`?
ALR inh: 90*

Results for O=C(NCc1ccc(F)cc1)C(c1ccco1)N(C(=O)c1csnn1)C1CC1 (stereo not given) ?
HCV NS3 hel inh: 9; core dimer inh: -2; EBNA-1 inhibitor: 10; ALR inh: -1; ZTA DNA inh: -17; M18AAP inhibitor: 5

Results for COc1ccccc1OCC(=O)NNC(=S)NC(=O)c1ccco1 ?
HCV NS3 hel inh: 3; core dimer inh: -9; EBNA-1 inhibitor: 7; ALR inh: 89*; ZTA DNA inh: 1; M18AAP inhibitor: 9

How did CCOC(=O)c1ccc(NC(=O)C2CCN(S(=O)(=O)c3c(C)nn(C)c3C)CC2)cc1 do in these assays?
HCV NS3 hel inh: -14; core dimer inh: -3; EBNA-1 inhibitor: -5; ALR inh: 98*; ZTA DNA inh: -5; M18AAP inhibitor: -3

Results for O=C(Nc1ccc(Cl)cc1)c1ccc(Br)cc1F ?
HCV NS3 hel inh: 10; core dimer inh: -4; EBNA-1 inhibitor: -7; ALR inh: -1; ZTA DNA inh: 10; M18AAP inhibitor: -8

What do the screens show for `COCC(=O)Nc1nc2ccccc2s1`?
HCV NS3 hel inh: 0; core dimer inh: -14; EBNA-1 inhibitor: 8; ALR inh: 1; ZTA DNA inh: -2; M18AAP inhibitor: -7

How did CCN(CC)c1ccc(C=Nc2cccnc2Cl)c(O)c1 do in these assays?
HCV NS3 hel inh: 7; core dimer inh: 1; EBNA-1 inhibitor: -6; ALR inh: -20; ZTA DNA inh: -10; M18AAP inhibitor: 31*

What do the screens show for `Cc1cc(NC(=O)C2CC(=O)N(c3cccc(C)c3C)C2)no1` (stereo not given)?
HCV NS3 hel inh: 6; core dimer inh: -5; EBNA-1 inhibitor: 0; ALR inh: -1; ZTA DNA inh: -8; M18AAP inhibitor: 0

How did O=C(O)CCc1ccc(-c2ccc(Cl)cc2)o1 do in these assays?
HCV NS3 hel inh: 1; core dimer inh: -14; EBNA-1 inhibitor: -1; ALR inh: 97*; ZTA DNA inh: -10; M18AAP inhibitor: -17

What do the screens show for `COc1cccc(C2NC(c3cccc(OC)c3O)C(C)C(=O)C2C)c1O` (stereo not given)?
HCV NS3 hel inh: 8; core dimer inh: -6; EBNA-1 inhibitor: -10; ALR inh: 87*; ZTA DNA inh: -11; M18AAP inhibitor: 6

How did O=C(O)c1cccnc1SCc1ccc([N+](=O)[O-])cc1 do in these assays?
HCV NS3 hel inh: 3; core dimer inh: 0; EBNA-1 inhibitor: 7; ALR inh: -4; ZTA DNA inh: 20; M18AAP inhibitor: 1

What do the screens show for `O=C(CSc1nc(=O)n(CCCN2CCOCC2)c2c1CCC2)Nc1ccc(F)cc1`?
core dimer inh: -4; EBNA-1 inhibitor: -9; ALR inh: 98*; ZTA DNA inh: 3

Results for COC(=O)Nc1ccc(SCC(=O)c2cccc([N+](=O)[O-])c2)cc1 ?
HCV NS3 hel inh: -6; core dimer inh: -7; EBNA-1 inhibitor: -6; ALR inh: 99*; ZTA DNA inh: -15; M18AAP inhibitor: 9

Results for COc1ccc(-c2cn[nH]c2N)cc1 ?
HCV NS3 hel inh: 3; core dimer inh: -4; EBNA-1 inhibitor: 0; ALR inh: 91*; ZTA DNA inh: 9; M18AAP inhibitor: 1

Results for O=C(N/N=C/c1c[nH]c2ccccc12)c1cccc(O)c1 ?
HCV NS3 hel inh: -8; core dimer inh: -5; EBNA-1 inhibitor: 6; ALR inh: 24; ZTA DNA inh: 4; M18AAP inhibitor: 3

What do the screens show for `O=C(/C=C/c1cc(Br)ccc1O)c1ccco1`?
HCV NS3 hel inh: 12; core dimer inh: 3; EBNA-1 inhibitor: -4; ALR inh: 97*; ZTA DNA inh: 2; M18AAP inhibitor: 13

How did C[C@H](CO)N1C[C@H](C)[C@@H](CN(C)S(C)(=O)=O)Oc2ccc(NC(=O)NC3CCCCC3)cc2C1=O do in these assays?
ALR inh: -10

Results for CCCCn1c(SCc2nnc(-c3ccccc3)o2)nc2c1c(=O)n(C)c(=O)n2C ?
HCV NS3 hel inh: 0; core dimer inh: 1; EBNA-1 inhibitor: 4; ALR inh: 78*; ZTA DNA inh: 15; M18AAP inhibitor: 3

Results for CC1Cc2cc(S(=O)(=O)N3CCN(c4ccccc4)CC3)ccc2N1C(=O)C1CC1 (stereo not given) ?
HCV NS3 hel inh: -4; core dimer inh: -1; EBNA-1 inhibitor: -6; ALR inh: 2; ZTA DNA inh: -3; M18AAP inhibitor: -17

What do the screens show for `Cc1cc(=O)oc2cc(O[C@@H]3O[C@H](CO)[C@@H](O)[C@H](O)[C@H]3O)ccc12`?
HCV NS3 hel inh: 17; core dimer inh: -17; EBNA-1 inhibitor: -10; ALR inh: -4; ZTA DNA inh: 0; M18AAP inhibitor: 4

Results for Cc1cc(C)cc(N(CCC#N)C(=O)CSc2nc3nc(C)cc(C)n3n2)c1 ?
HCV NS3 hel inh: 3; core dimer inh: 0; EBNA-1 inhibitor: 4; ALR inh: -1; ZTA DNA inh: -1; M18AAP inhibitor: -6

Results for COC(=O)[C@H](Cc1ccccc1)NC(=O)N1CCCCCC1 ?
HCV NS3 hel inh: -3; core dimer inh: 7; EBNA-1 inhibitor: 2; ALR inh: -4; ZTA DNA inh: -4; M18AAP inhibitor: -1

Results for O=C(NCc1ccco1)c1cccs1 ?
HCV NS3 hel inh: 4; core dimer inh: -5; EBNA-1 inhibitor: 5; ZTA DNA inh: 15; M18AAP inhibitor: -33

How did COc1ccc(-c2noc(CCC(=O)NCCc3ccccc3)n2)cc1 do in these assays?
HCV NS3 hel inh: -12; core dimer inh: -12; EBNA-1 inhibitor: 4; ALR inh: -1; ZTA DNA inh: -7; M18AAP inhibitor: 5

From PubChem
